Drawing on ChEMBL document CHEMBL1811853, “Design and evaluation of 3-aminopyrazolopyridinone kinase inhibitors inspired by the natural product indirubin” (Bioorg Med Chem, 2011), this text covers inhibition for two compounds.

Assay [1] has as its target Tyrosine-protein kinase ABL1 (Homo sapiens, UniProt P00519). Nature of the assay: Inhibition of ABL at 30 uM by microfluidic mobility shift assay. The method, boiled down: (§1)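 Single-concentration screen, singlicate, 30 uM final (diluted from 1 mM DMSO solutions), fluorescently tagged peptide substrate appropriate to each kinase, ATP at apparent Km for each protein. Phosphorylated and unphosphorylated peptides separated electrophoretically; conversion is the phosphorylated peak area over the sum of both peaks. No-inhibitor and no-ATP controls; H89 reference on each plate.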

Assay [2] addresses Ribosomal protein S6 kinase alpha-1 (Homo sapiens) (UniProt Q15418). Nature of the assay: Inhibition of RSK1 at 30 uM by microfluidic mobility shift assay. The method, boiled down:
as §1

The target of assay [3] is T1, Aurora kinase A (Homo sapiens) (UniProt O14965).
T1 sequence (whole entry): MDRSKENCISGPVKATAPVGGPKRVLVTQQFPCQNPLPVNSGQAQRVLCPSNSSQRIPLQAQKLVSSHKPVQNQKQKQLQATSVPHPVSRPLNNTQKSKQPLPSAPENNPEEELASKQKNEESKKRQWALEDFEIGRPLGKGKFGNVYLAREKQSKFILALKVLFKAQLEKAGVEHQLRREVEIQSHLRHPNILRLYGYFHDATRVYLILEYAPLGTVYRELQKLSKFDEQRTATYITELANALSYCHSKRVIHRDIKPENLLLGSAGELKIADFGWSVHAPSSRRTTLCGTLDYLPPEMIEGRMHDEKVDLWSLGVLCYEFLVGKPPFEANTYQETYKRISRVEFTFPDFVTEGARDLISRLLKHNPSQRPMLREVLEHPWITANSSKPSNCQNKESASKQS
Nature of the assay: Inhibition of AurA at 30 uM by microfluidic mobility shift assay. The procedure, abridged:
as §1

For assay [4], the target named is Proto-oncogene tyrosine-protein kinase Src (Homo sapiens, UniProt P12931). The assay is described as follows: Inhibition of SRC at 30 uM by microfluidic mobility shift assay. The method, boiled down:
as §1

The target in assay [5] is Tyrosine-protein kinase Fyn (Homo sapiens, UniProt P06241). Nature of the assay: Inhibition of FYN at 30 uM by microfluidic mobility shift assay. The procedure, abridged:
as §1

Assay [6] has as its target Mitogen-activated protein kinase 3 (Homo sapiens) (UniProt P27361). Nature of the assay: Inhibition of ERK1 at 30 uM by microfluidic mobility shift assay. The procedure, abridged: as §1
For assay [7], the target named is Glycogen synthase kinase-3 beta (Homo sapiens) (UniProt P49841). The assay is described as follows: Inhibition of GSK3B at 30 uM by microfluidic mobility shift assay. The procedure, abridged:
as §1

Assay [8] addresses Mitogen-activated protein kinase 1 (Homo sapiens) (UniProt P28482). Nature of the assay: Inhibition of ERK2 at 30 uM by microfluidic mobility shift assay. The procedure, abridged: as §1
Assay [9] has as its target RAC-alpha serine/threonine-protein kinase (Homo sapiens) (UniProt P31749). Nature of the assay: Inhibition of AKT1 at 30 uM by microfluidic mobility shift assay. The method, boiled down:
as §1

A short description of assay [10]: Inhibition of PKA at 30 uM by microfluidic mobility shift assay. The method, boiled down:
as §1

In assay [11] the target is Serine/threonine-protein kinase Chk2 (Homo sapiens, UniProt O96017). Nature of the assay: Inhibition of CHK2 at 30 uM by microfluidic mobility shift assay. The procedure, abridged:
as §1

The target in assay [12] is Tyrosine-protein kinase Lyn (Homo sapiens, UniProt P07948). The assay is described as follows: Inhibition of LYN at 30 uM by microfluidic mobility shift assay. The procedure, abridged:
as §1

Assay [13] addresses Mitogen-activated protein kinase 14 (Homo sapiens, UniProt Q16539). Nature of the assay: Inhibition of p38alpha at 30 uM by microfluidic mobility shift assay. The method, boiled down: as §1
Assay [14] addresses Tyrosine-protein kinase Lck (Homo sapiens, UniProt P06239). The assay is described as follows: Inhibition of LCK at 30 uM by microfluidic mobility shift assay. The procedure, abridged: as §1
For assay [15], the target named is MAP kinase-activated protein kinase 2 (Homo sapiens, UniProt P49137). The assay is described as follows: Inhibition of MAPKAPK2 at 30 uM by microfluidic mobility shift assay. The procedure, abridged: as §1
Sequence of MAP kinase-activated protein kinase 2 (P49137 whole entry, looked up): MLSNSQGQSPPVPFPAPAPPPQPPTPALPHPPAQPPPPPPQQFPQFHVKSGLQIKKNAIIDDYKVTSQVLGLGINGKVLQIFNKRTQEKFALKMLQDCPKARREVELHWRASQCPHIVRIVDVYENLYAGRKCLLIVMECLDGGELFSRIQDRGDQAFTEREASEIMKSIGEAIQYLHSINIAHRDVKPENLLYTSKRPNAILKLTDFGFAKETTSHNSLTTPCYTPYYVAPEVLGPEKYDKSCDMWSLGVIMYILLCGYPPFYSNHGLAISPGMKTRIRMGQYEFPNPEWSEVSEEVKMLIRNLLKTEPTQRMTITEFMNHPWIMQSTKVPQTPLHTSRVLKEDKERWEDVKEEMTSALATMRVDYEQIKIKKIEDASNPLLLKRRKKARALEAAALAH
Assay [16] deals with Ribosomal protein S6 kinase alpha-5 (Homo sapiens) (UniProt O75582). The assay is described as follows: Inhibition of MSK1 at 30 uM by microfluidic mobility shift assay. The procedure, abridged: as §1
Sequence of Ribosomal protein S6 kinase alpha-5 (Homo sapiens) (O75582 whole entry, looked up): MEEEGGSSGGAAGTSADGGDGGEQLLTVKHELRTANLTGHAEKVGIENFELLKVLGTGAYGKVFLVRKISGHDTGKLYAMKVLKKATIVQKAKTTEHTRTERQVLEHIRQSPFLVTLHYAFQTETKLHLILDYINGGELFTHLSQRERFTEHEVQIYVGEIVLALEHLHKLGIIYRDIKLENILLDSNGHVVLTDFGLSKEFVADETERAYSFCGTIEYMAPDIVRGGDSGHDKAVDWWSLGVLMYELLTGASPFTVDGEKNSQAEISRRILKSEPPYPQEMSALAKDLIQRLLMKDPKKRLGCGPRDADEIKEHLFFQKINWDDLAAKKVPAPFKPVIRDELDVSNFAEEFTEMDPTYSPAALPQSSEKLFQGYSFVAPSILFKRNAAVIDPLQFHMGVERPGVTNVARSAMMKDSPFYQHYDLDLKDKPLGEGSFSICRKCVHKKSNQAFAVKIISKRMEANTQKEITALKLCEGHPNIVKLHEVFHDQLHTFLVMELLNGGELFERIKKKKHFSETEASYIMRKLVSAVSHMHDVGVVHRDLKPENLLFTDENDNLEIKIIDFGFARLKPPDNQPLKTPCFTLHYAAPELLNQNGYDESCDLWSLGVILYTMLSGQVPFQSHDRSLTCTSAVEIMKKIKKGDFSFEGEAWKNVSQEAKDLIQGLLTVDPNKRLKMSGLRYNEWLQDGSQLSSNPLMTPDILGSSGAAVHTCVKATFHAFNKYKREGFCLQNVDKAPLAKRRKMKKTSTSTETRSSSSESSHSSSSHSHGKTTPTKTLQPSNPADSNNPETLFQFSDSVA
Assay [17] has as its target T2, Protein kinase C zeta type (Homo sapiens) (UniProt Q05513).
T2 sequence (whole entry): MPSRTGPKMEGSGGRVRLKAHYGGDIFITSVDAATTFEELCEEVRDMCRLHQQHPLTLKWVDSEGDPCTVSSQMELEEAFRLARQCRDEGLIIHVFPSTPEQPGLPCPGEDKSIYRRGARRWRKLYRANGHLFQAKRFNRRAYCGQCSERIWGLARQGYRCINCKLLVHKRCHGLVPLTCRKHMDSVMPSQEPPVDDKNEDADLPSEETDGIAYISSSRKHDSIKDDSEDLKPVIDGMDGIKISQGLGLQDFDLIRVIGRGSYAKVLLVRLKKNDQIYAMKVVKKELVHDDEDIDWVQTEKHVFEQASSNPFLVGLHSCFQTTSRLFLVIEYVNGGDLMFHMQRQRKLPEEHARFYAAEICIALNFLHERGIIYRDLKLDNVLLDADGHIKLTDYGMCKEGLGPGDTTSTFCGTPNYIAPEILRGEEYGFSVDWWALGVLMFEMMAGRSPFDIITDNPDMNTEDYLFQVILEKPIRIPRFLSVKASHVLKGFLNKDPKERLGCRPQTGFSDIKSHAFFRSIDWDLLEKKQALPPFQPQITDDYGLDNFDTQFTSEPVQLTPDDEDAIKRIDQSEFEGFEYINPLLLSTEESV
Nature of the assay: Inhibition of PKCz at 30 uM by microfluidic mobility shift assay. The method, boiled down: as §1

Assay [18] deals with RAC-beta serine/threonine-protein kinase (Homo sapiens) (UniProt P31751). Nature of the assay: Inhibition of AKT2 at 30 uM by microfluidic mobility shift assay. The procedure, abridged: as §1
Sequence of RAC-beta serine/threonine-protein kinase (Homo sapiens) (P31751 whole entry): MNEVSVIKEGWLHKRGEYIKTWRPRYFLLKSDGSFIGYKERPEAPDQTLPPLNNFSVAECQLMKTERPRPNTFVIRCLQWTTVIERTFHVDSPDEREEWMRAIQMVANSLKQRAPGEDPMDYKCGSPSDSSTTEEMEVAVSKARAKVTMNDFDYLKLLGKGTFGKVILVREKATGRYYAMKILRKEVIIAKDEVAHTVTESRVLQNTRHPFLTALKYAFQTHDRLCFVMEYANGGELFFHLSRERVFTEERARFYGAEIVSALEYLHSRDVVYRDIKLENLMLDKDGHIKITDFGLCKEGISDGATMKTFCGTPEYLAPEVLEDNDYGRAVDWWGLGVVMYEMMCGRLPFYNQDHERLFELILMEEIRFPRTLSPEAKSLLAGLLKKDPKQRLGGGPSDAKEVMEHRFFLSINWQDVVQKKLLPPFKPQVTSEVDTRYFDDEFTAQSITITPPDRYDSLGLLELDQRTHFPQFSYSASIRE

Sequence of Serine/threonine-protein kinase Chk2 (O96017 whole entry): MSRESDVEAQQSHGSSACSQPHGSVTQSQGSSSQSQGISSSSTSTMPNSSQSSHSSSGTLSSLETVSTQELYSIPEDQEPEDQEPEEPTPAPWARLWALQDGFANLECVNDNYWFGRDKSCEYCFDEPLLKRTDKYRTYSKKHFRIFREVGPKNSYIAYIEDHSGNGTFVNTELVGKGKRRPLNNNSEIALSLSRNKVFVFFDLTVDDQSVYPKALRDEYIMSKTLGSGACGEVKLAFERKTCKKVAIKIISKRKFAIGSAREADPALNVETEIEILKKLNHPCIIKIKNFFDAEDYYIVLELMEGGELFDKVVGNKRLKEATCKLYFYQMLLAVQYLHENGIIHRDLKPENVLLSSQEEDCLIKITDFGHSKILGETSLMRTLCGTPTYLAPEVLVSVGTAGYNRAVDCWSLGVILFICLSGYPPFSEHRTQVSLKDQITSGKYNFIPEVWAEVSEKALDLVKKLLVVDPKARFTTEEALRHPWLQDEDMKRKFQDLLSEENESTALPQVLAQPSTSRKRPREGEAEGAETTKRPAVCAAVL
Sequence of Mitogen-activated protein kinase 3 (Homo sapiens) (P27361 whole entry): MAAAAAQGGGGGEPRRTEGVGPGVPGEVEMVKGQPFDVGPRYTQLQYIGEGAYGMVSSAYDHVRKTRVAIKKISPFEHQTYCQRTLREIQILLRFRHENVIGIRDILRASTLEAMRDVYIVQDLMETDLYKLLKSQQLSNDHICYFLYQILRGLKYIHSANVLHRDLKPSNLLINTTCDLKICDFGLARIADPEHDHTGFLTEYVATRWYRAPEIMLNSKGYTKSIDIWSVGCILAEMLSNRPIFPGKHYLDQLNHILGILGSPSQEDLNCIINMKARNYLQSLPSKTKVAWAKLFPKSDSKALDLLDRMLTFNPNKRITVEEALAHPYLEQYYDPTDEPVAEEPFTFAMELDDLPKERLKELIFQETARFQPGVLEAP
Sequence of Mitogen-activated protein kinase 1 (Homo sapiens) (P28482 whole entry): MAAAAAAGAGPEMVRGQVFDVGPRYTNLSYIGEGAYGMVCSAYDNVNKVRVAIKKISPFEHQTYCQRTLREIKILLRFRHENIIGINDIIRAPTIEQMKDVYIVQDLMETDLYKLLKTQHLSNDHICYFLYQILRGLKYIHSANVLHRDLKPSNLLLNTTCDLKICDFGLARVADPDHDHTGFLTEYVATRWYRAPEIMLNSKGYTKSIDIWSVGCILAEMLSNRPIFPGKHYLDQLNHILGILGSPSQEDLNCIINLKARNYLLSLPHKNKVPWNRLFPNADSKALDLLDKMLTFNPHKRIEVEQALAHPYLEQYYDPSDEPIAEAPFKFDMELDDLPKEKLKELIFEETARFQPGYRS
Sequence of Tyrosine-protein kinase Fyn (P06241 2-537 limits assumed): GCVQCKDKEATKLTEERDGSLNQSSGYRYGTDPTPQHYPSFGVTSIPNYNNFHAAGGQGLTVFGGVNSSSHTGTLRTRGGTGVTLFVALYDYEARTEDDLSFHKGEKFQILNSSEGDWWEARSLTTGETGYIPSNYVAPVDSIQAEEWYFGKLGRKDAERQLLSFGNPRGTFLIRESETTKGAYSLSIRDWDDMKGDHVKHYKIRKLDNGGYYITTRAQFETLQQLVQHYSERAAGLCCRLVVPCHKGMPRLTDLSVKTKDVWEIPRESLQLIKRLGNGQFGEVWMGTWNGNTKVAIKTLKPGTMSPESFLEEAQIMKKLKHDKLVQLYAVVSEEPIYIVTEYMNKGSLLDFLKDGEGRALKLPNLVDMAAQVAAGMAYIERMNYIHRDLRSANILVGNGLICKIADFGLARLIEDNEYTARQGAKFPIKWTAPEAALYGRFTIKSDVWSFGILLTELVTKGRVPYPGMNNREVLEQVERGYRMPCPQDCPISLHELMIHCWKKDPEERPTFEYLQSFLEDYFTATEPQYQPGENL
Sequence of Ribosomal protein S6 kinase alpha-1 (Homo sapiens) (Q15418 whole entry): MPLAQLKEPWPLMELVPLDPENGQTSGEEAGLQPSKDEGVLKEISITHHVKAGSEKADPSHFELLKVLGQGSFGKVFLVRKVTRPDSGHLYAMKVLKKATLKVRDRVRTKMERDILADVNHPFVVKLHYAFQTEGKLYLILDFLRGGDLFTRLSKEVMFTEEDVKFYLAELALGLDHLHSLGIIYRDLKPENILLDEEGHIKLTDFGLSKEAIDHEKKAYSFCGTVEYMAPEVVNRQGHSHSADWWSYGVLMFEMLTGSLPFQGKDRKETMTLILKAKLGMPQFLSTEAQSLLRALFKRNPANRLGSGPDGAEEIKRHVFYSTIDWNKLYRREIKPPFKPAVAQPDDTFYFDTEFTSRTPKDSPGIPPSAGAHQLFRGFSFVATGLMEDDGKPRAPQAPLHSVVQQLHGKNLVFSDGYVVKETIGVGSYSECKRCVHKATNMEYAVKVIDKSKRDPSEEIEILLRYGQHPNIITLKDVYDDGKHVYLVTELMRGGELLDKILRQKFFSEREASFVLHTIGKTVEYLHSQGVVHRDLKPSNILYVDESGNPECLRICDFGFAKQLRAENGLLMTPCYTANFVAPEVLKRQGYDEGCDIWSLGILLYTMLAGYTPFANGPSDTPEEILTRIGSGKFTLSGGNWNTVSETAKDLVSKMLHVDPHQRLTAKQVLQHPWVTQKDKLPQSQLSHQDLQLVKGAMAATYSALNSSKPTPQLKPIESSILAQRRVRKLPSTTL
Sequence of Tyrosine-protein kinase Lck (P06239 2-509 limits assumed): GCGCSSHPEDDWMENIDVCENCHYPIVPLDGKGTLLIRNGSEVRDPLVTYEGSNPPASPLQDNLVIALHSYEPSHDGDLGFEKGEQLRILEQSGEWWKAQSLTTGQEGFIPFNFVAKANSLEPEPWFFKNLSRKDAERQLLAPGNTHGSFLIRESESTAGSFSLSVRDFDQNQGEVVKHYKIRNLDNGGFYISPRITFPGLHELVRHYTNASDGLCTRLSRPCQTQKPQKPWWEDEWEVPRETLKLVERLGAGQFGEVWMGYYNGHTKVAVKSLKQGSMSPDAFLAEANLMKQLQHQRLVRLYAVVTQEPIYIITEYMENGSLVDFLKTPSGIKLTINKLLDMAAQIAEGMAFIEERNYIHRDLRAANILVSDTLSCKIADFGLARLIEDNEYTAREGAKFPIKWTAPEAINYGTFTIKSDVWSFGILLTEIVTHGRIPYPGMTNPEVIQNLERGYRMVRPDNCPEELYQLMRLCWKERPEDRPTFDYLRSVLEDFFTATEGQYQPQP

Regarding `Cc1cc2nc(N)nc(N)c2c(=O)[nH]1`, the inhibition is 19% in assay [1]; -4% in assay [2]; 10% in assay [3]; 12% in [4]; 11% in assay [5]; 9% in assay [6]. For the same compound, the inhibition in [7] is 36%; in [8] it was 9%; in [9] it was 5%; in assay [10], -1%; in [11], 16%; in assay [12], 10%. Further, the inhibition in [13] was -1%; in assay [14], 12%; in assay [15] it was 26%; in [16], 6%; in assay [17] it was 8%; in [18], 0%.
As to `COc1cccc(-c2cc3[nH]nc(N)c3c(=O)[nH]2)c1`, the inhibition in assay [1] stood at 44%; in assay [2], 20%; in assay [3] it was 49%; in assay [4] it was 62%; in assay [5] it was 42%; in assay [6], 20%. In addition, the inhibition came out at 58% in assay [7]; 15% in assay [8]; 4% in assay [9]; 48% in assay [10]; 52% in [11]; 49% in [12]. In addition, the inhibition is 10% in assay [13]; 48% in assay [14]; 56% in [15]; 49% in [16]; -1% in [17]; 2% in [18].
